ChEMBL document CHEMBL4368898, “Tridecaptin-inspired antimicrobial peptides with activity against multidrug-resistant Gram-negative bacteria” (Medchemcomm, 2019)
≈ marks a conversion by molar mass, not a printed value. Where a SMILES comes first, the peptide text is derived from it. [ ]: non-standard residue; d: D form. The star is where a group is joined. d(aIle) = CC[C@H](C)[C@@H](N)C(=O)O; dOrn = NCCC[C@@H](N)C(=O)O; dDab = NCC[C@@H](N)C(=O)O; Octanoyl = CCCCCCCC(=O)*; Orn = NCCC[C@H](N)C(=O)O; Dab = NCC[C@H](N)C(=O)O

Legend:
Type in all cases: functional
Acinetobacter baumannii [1] = experiment: Antimicrobial activity against carbapenemase-non-producing Acinetobacter baumannii assessed as inhibition of bacterial growth incubated for 18 hrs by CLSI based serial broth dilution method
Procedure, shortened: (§1)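 MIC by microbroth dilution, run in duplicate, reported in μg mL−1 to three significant figures. The Gram-negative panel includes environmental isolates from sewage-contaminated water in Lebanon and clinical isolates from patients. Strains are classed by carbapenemase production.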

Acinetobacter baumannii [2] = experiment: Antimicrobial activity against carbapenemase-producing Acinetobacter baumannii ACM 11 assessed as inhibition of bacterial growth incubated for 18 hrs by CLSI based serial broth dilution method; details: ACM 11, 18 h; procedure, shortened: as §1
Acinetobacter baumannii [3] = experiment: Antimicrobial activity against carbapenemase-producing Acinetobacter baumannii ACM 29 assessed as inhibition of bacterial growth incubated for 18 hrs by CLSI based serial broth dilution method; details: ACM 29, 18 h; procedure, shortened: as §1
Enterobacter cloacae = experiment: Antimicrobial activity against carbapenemase-producing Enterobacter cloacae […] assessed as inhibition of bacterial growth incubated for 18 hrs by CLSI based serial broth dilution method; procedure, shortened: as §1
Klebsiella pneumoniae [4] = experiment: Antimicrobial activity against carbapenemase-non-producing Klebsiella pneumoniae assessed as inhibition of bacterial growth incubated for 18 hrs by CLSI based serial broth dilution method; procedure, shortened: as §1
Klebsiella pneumoniae [5] = experiment: Antimicrobial activity against carbapenemase-producing Klebsiella pneumoniae IMP 170 assessed as inhibition of bacterial growth incubated for 18 hrs by CLSI based serial broth dilution method; details: IMP 170, 18 h; procedure, shortened: as §1
Klebsiella pneumoniae [6] = experiment: Antimicrobial activity against carbapenemase-producing Klebsiella pneumoniae IMP 177 assessed as inhibition of bacterial growth incubated for 18 hrs by CLSI based serial broth dilution method; details: IMP 177, 18 h; procedure, shortened: as §1
Klebsiella pneumoniae [7] = experiment: Antimicrobial activity against carbapenemase-producing Klebsiella pneumoniae IMP 204 assessed as inhibition of bacterial growth incubated for 18 hrs by CLSI based serial broth dilution method; details: IMP 204, 18 h; procedure, shortened: as §1
Klebsiella pneumoniae [8] = experiment: Antimicrobial activity against carbapenemase-producing Klebsiella pneumoniae IMP 216 assessed as inhibition of bacterial growth incubated for 18 hrs by CLSI based serial broth dilution method; details: IMP 216, 18 h; procedure, shortened: as §1
Klebsiella pneumoniae [9] = experiment: Antimicrobial activity against carbapenemase-producing Klebsiella pneumoniae IMP 485 assessed as inhibition of bacterial growth incubated for 18 hrs by CLSI based serial broth dilution method; details: IMP 485, 18 h; procedure, shortened: as §1
Pseudomonas oleovorans = experiment: Antimicrobial activity against carbapenemase-non-producing Pseudomonas pseudoalcaligenes assessed as inhibition of bacterial growth incubated for 18 hrs by CLSI based serial broth dilution method; details: Ectopseudomonas oleovorans; procedure, shortened: as §1

SMILES	MIC (Acinetobacter baumannii [1])	MIC (Acinetobacter baumannii [2])	MIC (Acinetobacter baumannii [3])	MIC (Enterobacter cloacae)	MIC (Klebsiella pneumoniae [4])	MIC (Klebsiella pneumoniae [5])	MIC (Klebsiella pneumoniae [6])	MIC (Klebsiella pneumoniae [7])	MIC (Klebsiella pneumoniae [8])	MIC (Klebsiella pneumoniae [9])	MIC (Pseudomonas oleovorans)
CCCCCCCC(=O)N[C@@H](C(=O)N[C@H](CCCCN)C(=O)NCC(=O)N[C@H](CO)C(=O)N[C@H](Cc1c[nH]c2ccccc12)C(=O)N[C@@H](CO)C(=O)N[C@@H](CCCCN)C(=O)N[C@H](CCN)C(=O)N[C@@H](Cc1ccccc1)C(=O)N[C@@H](CCC(=O)O)C(=O)N[C@H](C(=O)N[C@@H](C(=O)N[C@@H](C)C(=O)O)[C@@H](C)CC)C(C)C)C(C)C (Octanoyl-[dV][dK]G[dS][dW]SK[dDab]FEV[d(aIle)]A-OH)	50 µg/mL (≈ 31.7 µM)	25 µg/mL (≈ 15.9 µM)	50 µg/mL (≈ 31.7 µM)	25 µg/mL (≈ 15.9 µM)	50 µg/mL (≈ 31.7 µM)	25 µg/mL (≈ 15.9 µM)	25 µg/mL (≈ 15.9 µM)	25 µg/mL (≈ 15.9 µM)	25 µg/mL (≈ 15.9 µM)	25 µg/mL (≈ 15.9 µM)	25 µg/mL (≈ 15.9 µM)
CCCCCCCC(=O)N[C@@H](C(=O)N[C@H](CCCCN)C(=O)NCC(=O)N[C@H](CO)C(=O)N[C@H](Cc1c[nH]c2ccccc12)C(=O)N[C@@H](CO)C(=O)N[C@@H](CCCCN)C(=O)N[C@H](CCCCN)C(=O)N[C@@H](Cc1ccccc1)C(=O)N[C@@H](CCC(=O)O)C(=O)N[C@H](C(=O)N[C@@H](C(=O)N[C@@H](C)C(=O)O)[C@@H](C)CC)C(C)C)C(C)C (HELM PEPTIDE1{[CCCCCCCC(=O)[*:2]].[dV].[dK].G.[dS].[dW].S.K.[dK].F.E.V.[CC[C@H](C)[C@@H](N[*:1])C(=O)[*:2]].A}$$$$V2.0)	6.25 µg/mL (≈ 3.89 µM)	25 µg/mL (≈ 15.6 µM)	25 µg/mL (≈ 15.6 µM)	25 µg/mL (≈ 15.6 µM)	50 µg/mL (≈ 31.2 µM)	50 µg/mL (≈ 31.2 µM)	25 µg/mL (≈ 15.6 µM)	50 µg/mL (≈ 31.2 µM)	25 µg/mL (≈ 15.6 µM)	25 µg/mL (≈ 15.6 µM)	100 µg/mL (≈ 62.3 µM)
CCCCCCCC(=O)N[C@@H](C(=O)N[C@H](CCN)C(=O)NCC(=O)N[C@H](CO)C(=O)N[C@H](Cc1c[nH]c2ccccc12)C(=O)N[C@@H](CO)C(=O)N[C@@H](CCN)C(=O)N[C@H](CCN)C(=O)N[C@@H](Cc1ccccc1)C(=O)N[C@@H](CCC(=O)O)C(=O)N[C@H](C(=O)N[C@@H](C(=O)N[C@@H](C)C(=O)O)[C@@H](C)CC)C(C)C)C(C)C	12.5 µg/mL (≈ 8.22 µM)	25 µg/mL (≈ 16.4 µM)	25 µg/mL (≈ 16.4 µM)	3.13 µg/mL (≈ 2.06 µM)	6.25 µg/mL (≈ 4.11 µM)	6.25 µg/mL (≈ 4.11 µM)	6.25 µg/mL (≈ 4.11 µM)	12.5 µg/mL (≈ 8.22 µM)	6.25 µg/mL (≈ 4.11 µM)	6.25 µg/mL (≈ 4.11 µM)	50 µg/mL (≈ 32.9 µM)
CCCCCCCC(=O)N[C@@H](C(=O)N[C@H](CCCCN)C(=O)NCC(=O)N[C@H](CO)C(=O)N[C@H](Cc1c[nH]c2ccccc12)C(=O)N[C@@H](CO)C(=O)N[C@@H](CCCCN)C(=O)N[C@H](CCCCN)C(=O)N[C@@H](Cc1ccccc1)C(=O)N[C@@H](CCC(=O)O)C(=O)N[C@H](C(=O)N[C@@H](C(=O)N[C@@H](C)C(=O)O)C(C)C)C(C)C)C(C)C (HELM PEPTIDE1{[CCCCCCCC(=O)[*:2]].[dV].[dK].G.[dS].[dW].S.K.[dK].F.E.V.[dV].A}$$$$V2.0)	> 100 µg/mL	> 100 µg/mL	> 100 µg/mL	> 100 µg/mL	> 100 µg/mL	> 100 µg/mL	> 100 µg/mL	> 100 µg/mL	> 100 µg/mL	> 100 µg/mL	> 100 µg/mL
CCCCCCCC(=O)N[C@@H](C(=O)N[C@H](CCCN)C(=O)NCC(=O)N[C@H](CO)C(=O)N[C@H](Cc1c[nH]c2ccccc12)C(=O)N[C@@H](CO)C(=O)N[C@@H](CCCN)C(=O)N[C@H](CCCN)C(=O)N[C@@H](Cc1ccccc1)C(=O)N[C@@H](CCC(=O)O)C(=O)N[C@H](C(=O)N[C@@H](C(=O)N[C@@H](C)C(=O)O)[C@@H](C)CC)C(C)C)C(C)C (Octanoyl-[dV][dOrn]G[dS][dW]S[Orn][dOrn]FEV[d(aIle)]A-OH)	12.5 µg/mL (≈ 8 µM)	50 µg/mL (≈ 32 µM)	50 µg/mL (≈ 32 µM)	6.25 µg/mL (≈ 4 µM)	12.5 µg/mL (≈ 8 µM)	25 µg/mL (≈ 16 µM)	25 µg/mL (≈ 16 µM)	25 µg/mL (≈ 16 µM)	6.25 µg/mL (≈ 4 µM)	25 µg/mL (≈ 16 µM)	50 µg/mL (≈ 32 µM)
CCCCCCCC(=O)N[C@@H](C(=O)N[C@H](CCCN)C(=O)NCC(=O)N[C@H](CO)C(=O)N[C@H](Cc1c[nH]c2ccccc12)C(=O)N[C@@H](CO)C(=O)N[C@@H](CCCN)C(=O)N[C@H](CCCN)C(=O)N[C@@H](Cc1ccccc1)C(=O)N[C@@H](CCC(=O)O)C(=O)N[C@H](C(=O)N[C@@H](C(=O)N[C@@H](C)C(=O)O)C(C)C)C(C)C)C(C)C (Octanoyl-[dV][dOrn]G[dS][dW]S[Orn][dOrn]FEV[dV]A-OH)	25 µg/mL (≈ 16.1 µM)	25 µg/mL (≈ 16.1 µM)	50 µg/mL (≈ 32.3 µM)	12.5 µg/mL (≈ 8.07 µM)	50 µg/mL (≈ 32.3 µM)	25 µg/mL (≈ 16.1 µM)	12.5 µg/mL (≈ 8.07 µM)	12.5 µg/mL (≈ 8.07 µM)	12.5 µg/mL (≈ 8.07 µM)	12.5 µg/mL (≈ 8.07 µM)	6.25 µg/mL (≈ 4.04 µM)
CCCCCCCC(=O)N[C@@H](C(=O)N[C@H](CCCN)C(=O)NCC(=O)N[C@H](CO)C(=O)N[C@H](Cc1c[nH]c2ccccc12)C(=O)N[C@@H](CO)C(=O)N[C@@H](CCCN)C(=O)N[C@H](CCN)C(=O)N[C@@H](Cc1ccccc1)C(=O)N[C@@H](CCC(=O)O)C(=O)N[C@H](C(=O)N[C@@H](C(=O)N[C@@H](C)C(=O)O)[C@@H](C)CC)C(C)C)C(C)C (Octanoyl-[dV][dOrn]G[dS][dW]S[Orn][dDab]FEV[d(aIle)]A-OH)	100 µg/mL (≈ 64.6 µM)	50 µg/mL (≈ 32.3 µM)	50 µg/mL (≈ 32.3 µM)	25 µg/mL (≈ 16.1 µM)	100 µg/mL (≈ 64.6 µM)	25 µg/mL (≈ 16.1 µM)	25 µg/mL (≈ 16.1 µM)	25 µg/mL (≈ 16.1 µM)	25 µg/mL (≈ 16.1 µM)	25 µg/mL (≈ 16.1 µM)	12.5 µg/mL (≈ 8.07 µM)
CCCCCCCC(=O)N[C@@H](C(=O)N[C@H](CCN)C(=O)NCC(=O)N[C@H](CO)C(=O)N[C@H](Cc1c[nH]c2ccccc12)C(=O)N[C@@H](CO)C(=O)N[C@@H](CCN)C(=O)N[C@H](CCN)C(=O)N[C@@H](Cc1ccccc1)C(=O)N[C@@H](CCC(=O)O)C(=O)N[C@H](C(=O)N[C@@H](C(=O)N[C@@H](C)C(=O)O)C(C)C)C(C)C)C(C)C (Octanoyl-[dV][dDab]G[dS][dW]S[Dab][dDab]FEV[dV]A-OH)	25 µg/mL (≈ 16.6 µM)	100 µg/mL (≈ 66.4 µM)	50 µg/mL (≈ 33.2 µM)	6.25 µg/mL (≈ 4.15 µM)	12.5 µg/mL (≈ 8.3 µM)	12.5 µg/mL (≈ 8.3 µM)	25 µg/mL (≈ 16.6 µM)	12.5 µg/mL (≈ 8.3 µM)	12.5 µg/mL (≈ 8.3 µM)	12.5 µg/mL (≈ 8.3 µM)	50 µg/mL (≈ 33.2 µM)
